Test results reported in ChEMBL document CHEMBL3627671, “Novel derivatives of nitro-substituted salicylic acids: Synthesis, antimicrobial activity and cytotoxicity” (Bioorg Med Chem, 2015).
Converted amounts (≈) assume the structure as drawn.

Columns and labels:
[1] = test system: Mycobacterium tuberculosis; experiment: Antimycobacterial activity against Mycobacterium tuberculosis H37Rv 331/88 after 14 days; format: functional; conditions: H37Rv 331/88, 336 h
[2] = test system: Mycobacterium tuberculosis; experiment: Antimycobacterial activity against Mycobacterium tuberculosis H37Rv 331/88 after 21 days; format: functional; conditions: H37Rv 331/88, 504 h
Mycobacterium avium [3] = experiment: Antimycobacterial activity against Mycobacterium avium 330/80 after 14 days; format: functional; conditions: 330/80, 336 h
Mycobacterium avium [4] = experiment: Antimycobacterial activity against Mycobacterium avium 330/80 after 21 days; format: functional; conditions: 330/80, 504 h
Mycobacterium kansasii [5] = experiment: Antimycobacterial activity against Mycobacterium kansasii 235/80 after 7 days; format: functional; conditions: 235/80, 168 h
How it was run: (§1)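 Šula's semisynthetic medium micromethod at 37 °C, read after 7, 14 and 21 days. The 1.0 McFarland suspension was diluted 10^-4. MIC determined. 6509/96 is a clinical isolate.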

Mycobacterium kansasii [6] = experiment: Antimycobacterial activity against Mycobacterium kansasii 235/80 after 14 days; format: functional; conditions: 235/80, 336 h; how it was run: as §1
Mycobacterium kansasii [7] = experiment: Antimycobacterial activity against Mycobacterium kansasii 235/80 after 21 days; format: functional; conditions: 235/80, 504 h; how it was run: as §1
Mycobacterium kansasii [8] = experiment: Antimycobacterial activity against Mycobacterium kansasii 6509/96 after 7 days; format: functional; conditions: 6509/96, 168 h; how it was run: as §1
Mycobacterium kansasii [9] = experiment: Antimycobacterial activity against Mycobacterium kansasii 6509/96 after 14 days; format: functional; conditions: 6509/96, 336 h; how it was run: as §1
Mycobacterium kansasii [10] = experiment: Antimycobacterial activity against Mycobacterium kansasii 6509/96 after 21 days; format: functional; conditions: 6509/96, 504 h; how it was run: as §1
Staphylococcus aureus [11] = experiment: Antibacterial activity against Staphylococcus aureus CCM 4516/08 after 24 hrs by microdilution broth method; format: functional; conditions: CCM 4516/08, 24 h
Staphylococcus aureus [12] = experiment: Antibacterial activity against Staphylococcus aureus CCM 4516/08 after 48 hrs by microdilution broth method; format: functional; conditions: CCM 4516/08, 48 h
Staphylococcus aureus [13] = experiment: Antibacterial activity against methicillin-resistant Staphylococcus aureus H 5996/08 after 24 hrs by microdilution broth method; format: functional; conditions: H 5996/08, 24 h
Staphylococcus aureus [14] = experiment: Antibacterial activity against methicillin-resistant Staphylococcus aureus H 5996/08 after 48 hrs by microdilution broth method; format: functional; conditions: H 5996/08, 48 h
[15] = test system: Staphylococcus epidermidis; experiment: Antibacterial activity against Staphylococcus epidermidis H 6966/08 after 24 hrs by microdilution broth method; format: functional; conditions: H 6966/08, 24 h
How it was run: (§2)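 Mueller-Hinton broth microdilution (modified M07-A07), pH 7.4 (±0.2). Compounds dissolved in DMSO, tested at final 500 to 0.49 µmol/L. Inoculum in sterile water matched to 0.5 McFarland. Incubated in the dark, humid atmosphere, 35 °C, read at 24 and 48 h visually and at 540 nm. MIC taken as ≥95% growth reduction (IC95) versus control.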

[16] = test system: Staphylococcus epidermidis; experiment: Antibacterial activity against Staphylococcus epidermidis H 6966/08 after 48 hrs by microdilution broth method; format: functional; conditions: H 6966/08, 48 h; how it was run: as §2
Enterococcus sp. [17] = experiment: Antibacterial activity against Enterococcus sp. J 14365/08 after 24 hrs by microdilution broth method; format: functional; conditions: J 14365/08, 24 h; how it was run: as §2
Enterococcus sp. [18] = experiment: Antibacterial activity against Enterococcus sp. J 14365/08 after 48 hrs by microdilution broth method; format: functional; conditions: J 14365/08, 48 h; how it was run: as §2
Escherichia coli [19] = experiment: Antibacterial activity against Escherichia coli CCM4517 after 24 hrs by microdilution broth method; format: functional; conditions: CCM4517, 24 h; how it was run: as §2
Escherichia coli [20] = experiment: Antibacterial activity against Escherichia coli CCM4517 after 48 hrs by microdilution broth method; format: functional; conditions: CCM4517, 48 h; how it was run: as §2
Klebsiella pneumoniae [21] = experiment: Antibacterial activity against Klebsiella pneumoniae D 11750/08 after 24 hrs by microdilution broth method; format: functional; conditions: D 11750/08, 24 h; how it was run: as §2
Klebsiella pneumoniae [22] = experiment: Antibacterial activity against Klebsiella pneumoniae D 11750/08 after 48 hrs by microdilution broth method; format: functional; conditions: D 11750/08, 48 h; how it was run: as §2
Klebsiella pneumoniae [23] = experiment: Antibacterial activity against ESBL-positive Klebsiella pneumoniae J 14368/08 after 24 hrs by microdilution broth method; format: functional; conditions: J 14368/08, 24 h; how it was run: as §2
Klebsiella pneumoniae [24] = experiment: Antibacterial activity against ESBL-positive Klebsiella pneumoniae J 14368/08 after 48 hrs by microdilution broth method; format: functional; conditions: J 14368/08, 48 h; how it was run: as §2
Pseudomonas aeruginosa [25] = experiment: Antibacterial activity against Pseudomonas aeruginosa CCM 1961 after 24 hrs by microdilution broth method; format: functional; conditions: CCM 1961, 24 h; how it was run: as §2
Pseudomonas aeruginosa [26] = experiment: Antibacterial activity against Pseudomonas aeruginosa CCM 1961 after 48 hrs by microdilution broth method; format: functional; conditions: CCM 1961, 48 h; how it was run: as §2
Candida albicans [27] = experiment: Antifungal activity against Candida albicans ATCC 44859 after 24 hrs by microdilution broth method; format: functional; conditions: ATCC 44859, 24 h
How it was run: (§3)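 CLSI M27-A3 broth microdilution in RPMI 1640 with glutamine, buffered to pH 7.0 with MOPS; DMSO diluent. Yeast inoculum 5 × 10^3 ± 0.2 CFU/mL. Moulds grown on Sabouraud agar 3–10 days before spore harvest, final inoculum 0.5-5 × 10^4 CFU/mL, checked in a Bürker chamber. Incubated dark, humid, 35 °C, read at 24 and 48 h visually and at 540 nm. MIC taken as ≥80% (yeasts) or ≥50% (filamentous) growth reduction versus control.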

Candida albicans [28] = experiment: Antifungal activity against Candida albicans ATCC 44859 after 48 hrs by microdilution broth method; format: functional; conditions: ATCC 44859, 48 h; how it was run: as §3
Candida tropicalis [29] = experiment: Antifungal activity against Candida tropicalis 156 after 24 hrs by microdilution broth method; format: functional; conditions: Candida tropicalis, 156, 24 h; how it was run: as §3
Candida tropicalis [30] = experiment: Antifungal activity against Candida tropicalis 156 after 48 hrs by microdilution broth method; format: functional; conditions: Candida tropicalis, 156, 48 h; how it was run: as §3
Pichia kudriavzevii [31] = experiment: Antifungal activity against Candida krusei E28 after 24 hrs by microdilution broth method; format: functional; conditions: E28, 24 h; how it was run: as §3
Pichia kudriavzevii [32] = experiment: Antifungal activity against Candida krusei E28 after 48 hrs by microdilution broth method; format: functional; conditions: E28, 48 h; how it was run: as §3
Nakaseomyces glabratus [33] = experiment: Antifungal activity against Candida glabrata 20/I after 24 hrs by microdilution broth method; format: functional; how it was run: as §3
Nakaseomyces glabratus [34] = experiment: Antifungal activity against Candida glabrata 20/I after 48 hrs by microdilution broth method; format: functional; how it was run: as §3
Trichosporon asahii [35] = experiment: Antifungal activity against Trichosporon asahii 1188 after 24 hrs by microdilution broth method; format: functional; conditions: Trichosporon asahii, 1188, 24 h; how it was run: as §3
Trichosporon asahii [36] = experiment: Antifungal activity against Trichosporon asahii 1188 after 48 hrs by microdilution broth method; format: functional; conditions: Trichosporon asahii, 1188, 48 h; how it was run: as §3
Aspergillus fumigatus [37] = experiment: Antifungal activity against Aspergillus fumigatus 231 after 24 hrs by microdilution broth method; format: functional; conditions: Aspergillus fumigatus, 231, 24 h; how it was run: as §3
Aspergillus fumigatus [38] = experiment: Antifungal activity against Aspergillus fumigatus 231 after 48 hrs by microdilution broth method; format: functional; conditions: Aspergillus fumigatus, 231, 48 h; how it was run: as §3
Lichtheimia corymbifera [39] = experiment: Antifungal activity against Absidia corymbifera 272 after 24 hrs by microdilution broth method; format: functional; conditions: Lichtheimia corymbifera, 272, 24 h; how it was run: as §3
Lichtheimia corymbifera [40] = experiment: Antifungal activity against Absidia corymbifera 272 after 48 hrs by microdilution broth method; format: functional; conditions: Lichtheimia corymbifera, 272, 48 h; how it was run: as §3
[41] = test system: Trichophyton mentagrophytes; experiment: Antifungal activity against Trichophyton mentagrophytes 445 after 24 hrs by microdilution broth method; format: functional; conditions: Trichophyton mentagrophytes, 445, 24 h
[42] = test system: Trichophyton mentagrophytes; experiment: Antifungal activity against Trichophyton mentagrophytes 445 after 48 hrs by microdilution broth method; format: functional; conditions: Trichophyton mentagrophytes, 445, 48 h
HepG2 = experiment: Cytotoxicity against human HepG2 cells after 24 hrs […]; format: cell-based; conditions: HepG2, 24 h
[43] = Selectivity index, ratio of CI50 for human HepG2 cells to MIC100 for Mycobacterium tuberculosis H37Rv 331/88

## O=C(Nc1cc(C(F)(F)F)cc(C(F)(F)F)c1)c1ccc([N+](=O)[O-])cc1O
[1]
  MIC: 4 µM (≈ 1.58 µg/mL)
[2]
  MIC: 8 µM (≈ 3.15 µg/mL)
Mycobacterium avium [3]
  MIC: 32 µM (≈ 12.6 µg/mL)
Mycobacterium avium [4]
  MIC: 32 µM (≈ 12.6 µg/mL)
Mycobacterium kansasii [5]
  MIC: 8 µM (≈ 3.15 µg/mL)
Mycobacterium kansasii [6]
  MIC: 16 µM (≈ 6.31 µg/mL)
Mycobacterium kansasii [7]
  MIC: 16 µM (≈ 6.31 µg/mL)
Mycobacterium kansasii [8]
  MIC: 16 µM (≈ 6.31 µg/mL)
Mycobacterium kansasii [9]
  MIC: 16 µM (≈ 6.31 µg/mL)
Mycobacterium kansasii [10]
  MIC: 16 µM (≈ 6.31 µg/mL)
Staphylococcus aureus [11]
  MIC: 1.95 µM (≈ 0.769 µg/mL)
Staphylococcus aureus [12]
  MIC: 1.95 µM (≈ 0.769 µg/mL)
Staphylococcus aureus [13]
  MIC: 0.98 µM (≈ 0.386 µg/mL)
Staphylococcus aureus [14]
  MIC: 0.98 µM (≈ 0.386 µg/mL)
[15]
  MIC: 1.95 µM (≈ 0.769 µg/mL)
[16]
  MIC: 1.95 µM (≈ 0.769 µg/mL)
Enterococcus sp. [17]
  MIC: 62.5 µM (≈ 24.6 µg/mL)
Enterococcus sp. [18]
  MIC: 125 µM (≈ 49.3 µg/mL)
Escherichia coli [19]
  MIC: > 500 µM
Escherichia coli [20]
  MIC: > 500 µM
Klebsiella pneumoniae [21]
  MIC: > 500 µM
Klebsiella pneumoniae [22]
  MIC: > 500 µM
Klebsiella pneumoniae [23]
  MIC: > 500 µM
Klebsiella pneumoniae [24]
  MIC: > 500 µM
Pseudomonas aeruginosa [25]
  MIC: > 500 µM
Pseudomonas aeruginosa [26]
  MIC: > 500 µM
Candida albicans [27]
  MIC: > 500 µM
Candida albicans [28]
  MIC: > 500 µM
Candida tropicalis [29]
  MIC: > 500 µM
Candida tropicalis [30]
  MIC: > 500 µM
Pichia kudriavzevii [31]
  MIC: > 500 µM
Pichia kudriavzevii [32]
  MIC: > 500 µM
Nakaseomyces glabratus [33]
  MIC: > 500 µM
Nakaseomyces glabratus [34]
  MIC: > 500 µM
Trichosporon asahii [35]
  MIC: > 500 µM
Trichosporon asahii [36]
  MIC: > 500 µM
Aspergillus fumigatus [37]
  MIC: > 500 µM
Aspergillus fumigatus [38]
  MIC: > 500 µM
Lichtheimia corymbifera [39]
  MIC: > 500 µM
Lichtheimia corymbifera [40]
  MIC: > 500 µM
[41]
  MIC: > 500 µM
[42]
  MIC: > 500 µM
HepG2
  IC50: 4.4 µM
[43]
  Selectivity Index: 0.55
